Results taken from ChEMBL document CHEMBL4130532, “Camellianols A-G, Barrigenol-like Triterpenoids with PTP1B Inhibitory Effects from the Endangered Ornamental Plant Camellia crapnelliana” (J Nat Prod, 2017).

Legend:
[1] = target: T1, Tyrosine-protein phosphatase non-receptor type 1 (Homo sapiens, UniProt P18031); assay: Inhibition of recombinant human GST-tagged PTP1B catalytic domain expressed in Escherichia coli BL21 using para-nitrophenyl phosphate as substrate
T1 sequence (P18031 whole entry): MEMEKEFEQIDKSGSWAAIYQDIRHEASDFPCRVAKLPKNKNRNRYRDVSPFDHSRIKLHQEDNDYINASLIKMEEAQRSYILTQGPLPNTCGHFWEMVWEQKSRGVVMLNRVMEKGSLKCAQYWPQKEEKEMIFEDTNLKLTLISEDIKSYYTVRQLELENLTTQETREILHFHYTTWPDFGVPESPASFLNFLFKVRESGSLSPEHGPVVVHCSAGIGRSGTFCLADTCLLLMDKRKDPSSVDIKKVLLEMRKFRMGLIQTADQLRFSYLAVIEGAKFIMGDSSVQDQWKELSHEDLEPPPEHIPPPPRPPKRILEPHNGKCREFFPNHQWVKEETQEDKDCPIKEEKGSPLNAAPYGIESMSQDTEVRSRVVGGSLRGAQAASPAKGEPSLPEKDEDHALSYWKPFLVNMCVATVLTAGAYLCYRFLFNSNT

[2] = Cytotoxicity against human L02 cells assessed as cell viability at 10 uM after 24 hrs by MTS assay relative to control; format: cell-based; conditions: read-out: Activity
In short: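 Human […] L02 cells were seeded and cultured overnight, then exposed to the compound at varying concentrations for 24 h. Medium containing the water-soluble tetrazolium MTS reagent was added, and the cells were incubated at 37 °C for 2 h to read out viability.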

Row | IC50 [1] | SMILES | viability at 24 h, 10 µM [2]
1 | 16.8 µM | CC1(C)C[C@H](O)[C@]2(CO)[C@H](O)[C@H](O)[C@]3(C)C(=CC[C@@H]4[C@@]5(C)CC[C@H](O)C(C)(C)[C@@H]5CC[C@]43C)[C@@H]2C1 | > 90%
2 | – | CC1(C)CC[C@]2(C(=O)O)CC[C@]3(C)C(=CC[C@@H]4[C@@]5(C)CC[C@H](O)C(C)(C)[C@@H]5CC[C@]43C)[C@@H]2C1 [OLEANOLIC_ACID] | > 90%
3 | 11.1 µM | C/C=C(/C)C(=O)OC[C@@]12[C@H](O)[C@H](O)[C@]3(C)C(=CC[C@@H]4[C@@]5(C)CC[C@H](O)C(C)(C)[C@@H]5CC[C@]43C)[C@@H]1CC(C)(C)C[C@@H]2O | > 90%
4 | 2.56 µM | C/C=C(/C)C(=O)O[C@H]1CC(C)(C)C[C@H]2C3=CC[C@@H]4[C@@]5(C)CC[C@H](O)C(C)(C)[C@@H]5CC[C@@]4(C)[C@]3(C)[C@@H](O)[C@@H](O)[C@@]12CO | > 90%
5 | 14.4 µM | CC1(C)CC[C@]2(CO)[C@H](O)[C@H](O)[C@]3(C)C(=CC[C@@H]4[C@@]5(C)CC[C@H](O)C(C)(C)[C@@H]5CC[C@]43C)[C@@H]2C1 | > 90%
6 | 1.34 µM | CC1(C)CC[C@]2(C)CC[C@@]3(C)[C@]4(C)CC[C@H]5C(C)(C)[C@@H](O)CC[C@]5(C)[C@H]4[C@H](O)C(=O)[C@]3(O)[C@@H]2C1 | > 90%
7 | 4.87 µM | C/C=C(/C)C(=O)O[C@H]1CC(C)(C)C[C@H]2C3=CC[C@@H]4[C@@]5(C)CC[C@H](O)C(C)(C)[C@@H]5CC[C@@]4(C)[C@]3(C)[C@@H](O)[C@@H](OC(C)=O)[C@@]12CO | > 90%
8 | 49.4 µM | CC1(C)C[C@H](O)[C@]2(CO)[C@H](O)[C@H](O)[C@]3(C)C(=CC[C@@H]4[C@@]5(C)CCC(=O)C(C)(C)[C@@H]5CC[C@]43C)[C@@H]2C1 | > 90%
9 | 8.93 µM | CC1(C)C[C@H](O)[C@]2(CO)[C@H](O)C[C@]3(C)C(=CC[C@@H]4[C@@]5(C)CC[C@H](O)C(C)(C)[C@@H]5CC[C@]43C)[C@@H]2C1 | > 90%
10 | 19.3 µM | C[C@H]1[C@H](C)CC[C@]2(C)CC[C@]3(C)C(=CC[C@@H]4[C@@]5(C)CC[C@H](O)C(C)(C)[C@@H]5CC[C@]43C)[C@H]12 | > 90%
11 | 7.4 µM | C/C=C(/C)C(=O)O[C@H]1CC(C)(C)C[C@H]2C3=CC[C@@H]4[C@@]5(C)CC[C@H](O)C(C)(C)[C@@H]5CC[C@@]4(C)[C@]3(C)[C@@H](OC(C)=O)[C@@H](O)[C@@]12CO | > 90%
12 | 20 µM | CC(=O)O[C@@H]1[C@H](O)[C@]2(C)C(=CC[C@@H]3[C@@]4(C)CCC(=O)C(C)(C)[C@@H]4CC[C@]32C)[C@@H]2CC(C)(C)C[C@H](O)[C@]12CO | > 90%
13 | 44.4 µM | CC(=O)O[C@H]1[C@@H](O)[C@@]2(CO)[C@@H](O)CC(C)(C)C[C@H]2C2=CC[C@@H]3[C@@]4(C)CCC(=O)C(C)(C)[C@@H]4CC[C@@]3(C)[C@@]21C | > 90%
14 | 10.2 µM | CC(=O)O[C@@H]1C[C@]2(C)C(=CC[C@@H]3[C@@]4(C)CC[C@H](O)C(C)(C)[C@@H]4CC[C@]32C)[C@@H]2CC(C)(C)C[C@H](O)[C@]12CO | > 90%
15 | 47.4 µM | CC(=O)O[C@@H]1[C@H](O)[C@]2(C)C(=CC[C@@H]3[C@@]4(C)CC[C@H](O)C(C)(C)[C@@H]4CC[C@]32C)[C@@H]2CC(C)(C)C[C@H](O)[C@]12CO | > 90%
16 | 3.68 µM | C=C(C)[C@@H]1CC[C@]2(C)CC[C@]3(C)[C@H](CC[C@@H]4[C@@]5(C)CC[C@H](O)C(C)(C)[C@@H]5CC[C@]43C)[C@@H]12 [LUPEOL] | > 90%
17 | > 100 µM | CC1(C)CC[C@]2(C)CC[C@]3(C)C(=CC[C@@H]4[C@@]5(C)CC[C@H](O)C(C)(C)[C@@H]5CC[C@]43C)[C@@H]2C1 [beta-AMYRIN] | > 90%

Row | SMILES | IC50 [1] | viability at 24 h, 10 µM [2]
18 | CC(C)(O)[C@@H]1CC[C@]2(C)CC[C@]3(C)C(CC[C@@H]4[C@@]5(C)CC[C@H](O)C(C)(C)[C@@H]5CC[C@]43C)[C@H]12 (stereo not given in full) | 12.4 µM | > 90%
